Measurements published in ChEMBL document CHEMBL3232870, “Discovery of 3-(4-methanesulfonylphenoxy)-N-[1-(2-methoxy-ethoxymethyl)-1H-pyrazol-3-yl]-5-(3-methylpyridin-2-yl)-benzamide as a novel glucokinase activator (GKA) for the treatment of type 2 diabetes mellitus” (Bioorg Med Chem, 2014).

Legend:
Mus musculus [1] = test: Antidiabetic activity in glucose-treated C57BL/J6 db/db mouse assessed as reduction of glucose AUC at 30 to 100 mg/kg, po administered for 2 weeks preincubated for 30 mins followed by glucose challenge measured after 30 to 180 mins by oral glucose tolerance test relative to control; format: functional; design: scale not given: the % may be the effect or the level left
Procedure, shortened: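 Oral glucose tolerance test. Mice: eight-week-old male C57BL/6 or ten-week-old male C57BLKS/J db/db, fasted overnight with water. Compound or 0.5% methylcellulose vehicle given orally, then an oral 2 g/kg glucose challenge 30 min later. Tail-tip blood glucose was read just before and at 30, 60, 90, 120 and 180 min. AUC was calculated from the time–glucose curve; n = 6.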

Rattus norvegicus = test: Toxicity in Sprague-Dawley rat assessed as seminiferous tubule degeneration at 250 to 1000 mg/kg, po by hematoxylin and eosin staining-based microscopy; format: organism-based; design: dose 250-1000 mg/kg, route oral; settings: in vivo
Procedure, shortened: (§1)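 Sprague–Dawley rats of both sexes, 5 weeks old at arrival, received daily oral gavage at 0, 250, 500 or 1000 mg/kg/day for 14 days. Vehicle was 0.5% methylcellulose at 10 mL/kg. Toxicokinetics were taken on Day 1 and Day 14. Necropsy was by Day 15. Testis was fixed in modified Davidson's fixative, paraffin-sectioned and H&E-stained, with histopathology on control and high-dose groups only.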

Mus musculus [2] = test: Toxicity in fasting C57BL/J6 mouse assessed as glucose level at 50 mg/kg, po measured after 60 mins; format: organism-based; design: dose 50 mg/kg, route oral; settings: in vivo, 1 h
Procedure, shortened: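 Eight-week-old male C57BL/6 mice were fasted 6 h with free access to water, then dosed orally with compound or 0.5% methylcellulose vehicle, with no glucose challenge. Blood glucose was followed up to 360 min, n = 6 per group.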

[3] = Tmax in female Sprague-Dawley rat at 250 mg/kg, po measured on day 1; format: ADME, organism-based; design: dose 250 mg/kg, route oral; settings: in vivo; procedure, shortened: as §1
Cytochrome P450 1A2 = biological target: T1, Cytochrome P450 1A2 (Homo sapiens, UniProt P05177); test: Inhibition of CYP1A2 in human liver microsomes; format: ADME
T1 sequence (P05177 whole entry): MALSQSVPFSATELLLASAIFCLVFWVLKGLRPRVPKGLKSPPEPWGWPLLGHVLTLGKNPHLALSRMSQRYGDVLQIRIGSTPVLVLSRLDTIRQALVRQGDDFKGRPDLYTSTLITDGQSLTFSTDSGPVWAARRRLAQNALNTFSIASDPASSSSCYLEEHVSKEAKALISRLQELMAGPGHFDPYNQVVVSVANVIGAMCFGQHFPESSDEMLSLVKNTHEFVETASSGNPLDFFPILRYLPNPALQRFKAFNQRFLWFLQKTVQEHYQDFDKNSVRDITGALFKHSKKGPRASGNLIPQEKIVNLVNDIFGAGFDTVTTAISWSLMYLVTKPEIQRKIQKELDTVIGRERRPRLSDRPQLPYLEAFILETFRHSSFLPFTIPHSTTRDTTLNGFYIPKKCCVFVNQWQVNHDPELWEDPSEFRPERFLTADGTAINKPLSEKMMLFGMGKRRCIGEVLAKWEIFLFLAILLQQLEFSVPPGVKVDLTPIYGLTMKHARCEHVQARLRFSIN
Procedure, shortened: (§2)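 Pooled human liver microsomes at 0.25 mg/mL, each with a CYP-selective substrate and test compound up to 25 µM, preincubated at 37 °C. It is stopped on ice with ice-cold acetonitrile and centrifuged, and the supernatant is analysed by LC–MS/MS.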

Salmonella typhimurium [4] = test: Cytotoxicity in Salmonella typhimurium TA100 at 1.5 to 5000 ug/plate in absence of S9 fraction; format: organism-based; settings: salmonella enterica subsp. enterica serovar typhimurium
Procedure, shortened: (§3)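 Ames reverse mutation test by direct plate incorporation in S. typhimurium TA98 and TA100, with or without Aroclor 1254-induced rat liver S9 mix. Compound in DMSO at 1.5–5000 µg/plate, plated in top agar, incubated 37 °C for about 50 h, then revertant colonies counted. Plates were checked for precipitation and cytotoxicity. A positive was a reproducible, dose-related increase in revertants of more than 2-fold.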

Cytochrome P450 2B6 = biological target: T2, Cytochrome P450 2B6 (Homo sapiens, UniProt P20813); test: Inhibition of CYP2B6 in human liver microsomes; format: ADME; procedure, shortened: as §2
T2 sequence (P20813 whole entry): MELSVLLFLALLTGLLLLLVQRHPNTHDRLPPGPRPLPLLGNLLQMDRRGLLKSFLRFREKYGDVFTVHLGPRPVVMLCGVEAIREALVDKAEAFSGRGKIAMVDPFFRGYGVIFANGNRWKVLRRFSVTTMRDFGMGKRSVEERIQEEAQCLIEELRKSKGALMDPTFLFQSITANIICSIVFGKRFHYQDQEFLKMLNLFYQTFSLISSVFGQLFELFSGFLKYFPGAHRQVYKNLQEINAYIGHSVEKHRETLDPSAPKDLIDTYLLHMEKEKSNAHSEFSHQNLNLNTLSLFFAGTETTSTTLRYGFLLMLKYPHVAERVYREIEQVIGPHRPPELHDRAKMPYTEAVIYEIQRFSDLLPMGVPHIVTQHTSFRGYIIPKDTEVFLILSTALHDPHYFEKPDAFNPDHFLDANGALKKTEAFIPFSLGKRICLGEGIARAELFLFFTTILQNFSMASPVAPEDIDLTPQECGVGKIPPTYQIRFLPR

[5] = Cmax in ICR mouse at 3 mg/kg, iv and 10 mg/kg, po; format: ADME, organism-based; settings: in vivo
Procedure, shortened: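 Male ICR mice and 7-week-old SD rats received a 3 mg/kg intravenous bolus or a 10 mg/kg oral gavage dose. Plasma was deproteinized with acetonitrile (2 volumes) and compound measured by HPLC. Parameters came from noncompartmental analysis.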

Hexokinase-4 = biological target: T3, Hexokinase-4 (Homo sapiens, UniProt P35557); test: Activation of recombinant human pancreatic glucokinase using 10 mM glucose by spectrophotometry
T3 sequence (P35557 whole entry): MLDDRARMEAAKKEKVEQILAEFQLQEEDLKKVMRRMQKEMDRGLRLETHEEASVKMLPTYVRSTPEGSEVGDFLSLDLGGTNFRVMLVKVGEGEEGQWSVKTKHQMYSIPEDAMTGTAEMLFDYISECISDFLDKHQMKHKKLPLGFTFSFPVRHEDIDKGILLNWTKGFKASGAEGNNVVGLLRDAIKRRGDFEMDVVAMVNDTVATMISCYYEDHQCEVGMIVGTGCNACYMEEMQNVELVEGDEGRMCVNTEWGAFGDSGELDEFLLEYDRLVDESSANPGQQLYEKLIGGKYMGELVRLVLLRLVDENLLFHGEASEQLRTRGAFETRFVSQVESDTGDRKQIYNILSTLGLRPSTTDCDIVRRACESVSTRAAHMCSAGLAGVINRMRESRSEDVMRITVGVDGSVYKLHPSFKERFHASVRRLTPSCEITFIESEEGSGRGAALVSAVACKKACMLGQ
Procedure, shortened: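 Purified recombinant human pancreatic glucokinase, compounds in DMSO. Buffer: 25 mM HEPES pH 7.4, 10 mM glucose, 25 mM KCl, 1 mM MgCl2, 1 mM DTT, 1 mM ATP, 1 mM NADP, 2.5 U/mL G6PDH. Activity was expressed against DMSO-only control (100%). EC50 came from 12 concentrations fitted to a variable-slope sigmoidal curve. Values are means of three duplicate runs.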

Salmonella typhimurium [6] = test: Cytotoxicity in Salmonella typhimurium TA98 at 1.5 to 5000 ug/plate in presence of S9 fraction; format: organism-based; settings: salmonella enterica subsp. enterica serovar typhimurium; procedure, shortened: as §3

## COCCOCn1ccc(NC(=O)c2cc(Oc3ccc(S(C)(=O)=O)cc3)cc(-c3ncccc3C)c2)n1
Mus musculus [1]
  Activity: 39.8%
Rattus norvegicus
  Activity: Non-toxic
Mus musculus [2]
  Activity: > 60 mg/dL
[3]
  Tmax: 3.7 h
Cytochrome P450 1A2
  inhibition (INH): Not Active
Salmonella typhimurium [4]
  Activity: Non-toxic
Cytochrome P450 2B6
  inhibition (INH): Not Active
[5]
  Cmax: 11700 ng/mL
Hexokinase-4
  EC50: 0.315 µM
Salmonella typhimurium [6]
  Activity: Non-toxic
